Among the data in ChEMBL document CHEMBL1143728, “Anti-inflammatory benzenoids from Antrodia camphorata” (J Nat Prod, 2007) are IC50 values, retold here.

For this assay, the system named is Neutrophil. Description: Inhibition of fMLP-induced superoxide production in human neutrophils. In kind it is functional, cell-based. Put shortly: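 Neutrophils from venous blood of healthy volunteers (20-35 years), isolated by double-gradient Ficoll-Hypaque centrifugation with hypotonic lysis of red cells. Cells at 1 × 10⁶ cells/mL preincubated with test agent (100 µmol/L) 5 min at 37 °C, then stimulated with fMLP (1 µmol/L) in presence of ferricytochrome c (0.5 mg/mL). Extracellular superoxide read continuously by ferricytochrome c reduction at 550 nm. Inhibition % = [(control−resting)−(compound−resting)]/(control−resting) × 100. Three independent experiments, SEM; ibuprofen positive control.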
What is called IC50 is the concentration at which inhibition is half-maximal. A low value points to greater potency in that assay. As for `C=C(CC[C@@H](C)[C@H]1CC[C@H]2C3=C(C(=O)C[C@]12C)[C@@]1(C)CCC(=O)[C@@H](C)[C@@H]1CC3=O)[C@H](C)C(=O)O` [ANTCIN B], the midpoint of inhibition, the IC50, lay at 9.82 µM. The result for `C=C(CC[C@@H](C)[C@H]1CC[C@H]2C3=C(C(=O)C[C@]12C)[C@@]1(C)CCC(=O)[C@@H](C)[C@@H]1CC3)[C@H](C)C(=O)O` [ANTICIN A] reads 8.55 µM; that for `COc1cc(C(=O)Cl)c(OC)c(OC)c1OC`, > 100 µM. In the case of `COc1cc(OC)c(OC)c(C)c1C#C[C@@]1(C)OC(=O)O[C@@]1(C)C#Cc1c(OC)cc(OC)c(OC)c1C` [ANTRODIOXOLANONE], the half-inhibitory concentration (IC50) was > 100 µM. As for `COc1c(C)c(-c2c(C)c(OC)c3c(c2OC)OCO3)c(OC)c2c1OCO2`, the IC50 is > 100 µM. On to `C=C(CC[C@@H](C(=O)O)[C@H]1CC[C@@]2(C)C3=CC[C@H]4C(C)(C)[C@@H](O)CC[C@]4(C)C3=CC[C@]12C)C(C)C` [DEHYDROEBURICOIC ACID], for which the IC50 was 77.5 µM.

With `COc1cc(OC)c(OC)c(C)c1C#CC(C)=O` [ANTROCAMPHIN B], the half-inhibitory concentration (IC50) was > 100 µM. As for `COc1cc(C)c(OC)c2c1OCO2`, the figure is 26.1 µM; as for `CC(C)Cc1ccc(C(C)C(=O)O)cc1` (configuration not stated) [IBUPROFEN], 27.5 µM; as for `C[C@H]1[C@H](O)CC[C@@H]2[C@]1(C)CC[C@H]1[C@@]2(C)CC[C@@]2(C)[C@@H]3CC(C)(C)CC[C@]3(C)CC[C@]12C`, > 100 µM. The compound `c1cc2c(cc1[C@H]1OC[C@H]3[C@@H]1CO[C@@H]3c1ccc3c(c1)OCO3)OCO2` [SESAMIN] displayed an IC50 of 90.2 µM.

`C=C(C)C#Cc1c(OC)cc(OC)c(OC)c1C` [ANTROCAMPHIN A] came in with an IC50 of 9.33 µM.
